# Experimental data pooled from the literature.
# Protocols differ between the studies behind these lines.
# Matrix: plasma
# Route: intravenous
SMILES,system,conditions,Vd [L/kg]
COCC(=O)N1CCC[C@H](C(=O)NCc2nc(-c3ccccc3)cs2)C1,male Sprague-Dawley rat,1 mg/kg,0.18
C=CCn1c(=O)c2cnc(Nc3ccc(N4CCN(C)CC4)cc3)nc2n1-c1ccc2c(n1)[C@@](O)(CC)CC2,rat,3 mg/kg,2.8
Cc1cc(S(=O)(=O)N[C@]2(C)C[C@@H](N3CCN(CC4CCN(c5ccc6c(c5F)n(C)c(=O)n6C5CCC(=O)NC5=O)CC4)CC3)C2)ccc1Nc1ncc(C(F)(F)F)c(N2CCC[C@](C)(O)C2)n1 (stereo partly drawn),rat,2 mg/kg,7
CC(=O)c1c(C)c2cnc(Nc3ccc(N4CCNCC4)cn3)nc2n(C2CCCC2)c1=O,male Sprague-Dawley rat,5 mg/kg,3.3
Cc1nc(Nc2ncc(C(=O)Nc3c(C)cccc3Cl)s2)cc(N2CC[C@H](N)C2)n1,male Sprague-Dawley rat,1 mg/kg,16.4
Cc1cc(S(=O)(=O)N[C@H]2CC[C@H](CN3CCN(c4cccc(NC5CCC(=O)NC5=O)c4)CC3)CC2)ccc1Nc1ncc(C(F)(F)F)c(N2CCC[C@](C)(O)C2)n1 (stereo partly drawn),rat,2 mg/kg,10
CC(C)(N)COCC(=O)N1CCC[C@H](C(=O)NCc2nc(-c3ccc(C(F)(F)F)cc3)cs2)C1,male Sprague-Dawley rat,1 mg/kg,4.3
Cc1nc(Nc2ncc(C(=O)Nc3c(C)cccc3Cl)s2)cc(N2CC[C@H](O)C2)n1,male Sprague-Dawley rat,"1 mg/kg, single dose",0.9
Cc1cc(S(=O)(=O)N[C@H]2CC[C@H](N3CCN(CC4CCN(c5cccc6c5n(C)c(=O)n6C5CCC(=O)NC5=O)CC4)CC3)CC2)ccc1Nc1ncc(C(F)(F)F)c(N2CCC[C@](C)(O)C2)n1 (stereo partly drawn),rat,2 mg/kg,10
CCOCC(=O)N1CCC[C@H](C(=O)NCc2nc(-c3ccc(C)nc3)cs2)C1,male Sprague-Dawley rat,1 mg/kg,0.3
Cn1c(=O)c2[nH]cnc2n(C)c1=O,male Sprague-Dawley rat,11.25 mg/kg,2.39
COc1ccc(N(Cc2csc(-c3ccccc3)n2)C(=O)CCCCCC(=O)NO)cc1,female Sprague-Dawley rat,5 mg/kg,441
CCONC(=O)N1CCC[C@H](C(=O)NCc2nc(-c3ccc(C#N)cc3)cs2)C1,male Sprague-Dawley rat,1 mg/kg,0.45
C[C@H]1CN(CC2CCN(c3ccc(C4CCC(=O)NC4=O)cc3F)CC2)CC[C@H]1NS(=O)(=O)c1ccc(Nc2ncc(C(F)(F)F)c(N3CCC[C@](C)(O)C3)n2)c(F)c1 (stereo partly drawn),rat,2 mg/kg,7
Cc1nc(Nc2ncc(C(=O)Nc3c(C)cccc3Cl)s2)cc(N2CCN(CCO)CC2)n1,male Sprague-Dawley rat,1 mg/kg,2.8
